According to ChEMBL document CHEMBL4007421, “Discovery and Preclinical Characterization of 3-((4-(4-Chlorophenyl)-7-fluoroquinoline-3-yl)sulfonyl)benzonitrile, a Novel Non-acetylenic Metabotropic Glutamate Receptor 5 (mGluR5) Negative Allosteric Modulator for Psychiatric Indications” (J Med Chem, 2017):
Calls of active or inactive are those of the source. The rule behind the calls is not given here.

How the values were obtained:
Liver [1] = test: Intrinsic clearance in rat liver microsomes at 2.5 uM assessed per gram of liver; type: ADME, microsome
Rattus norvegicus [2] = test: Anxiolytic activity in ip dosed Wistar rat assessed as increase in water drinking time during punished period administered as suspension by Vogel punished drinking conflict test; type: functional; settings: read-out: MED
Outline: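 Vogel punished-drinking test in rats, single i.p. or p.o. dose as suspension in 5% Tween 80; plasma sampled ~45 min after i.p. or ~75 min after p.o. dosing.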

[3] = Plasma concentration in ip dosed Wistar rat at anxiolytic MED administered as suspension after 45 mins during Vogel punished drinking conflict test; type: ADME, organism-based
Outline: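 Vehicle was a suspension containing 5% Tween 80, given i.p. at the Vogel minimum effective dose. Plasma was sampled about 45 min after dosing, right after the Vogel punished drinking test.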

Plasma = test: Plasma concentration in Wistar rat at 30 mg/kg, po administered as single dose; type: ADME, organism-based; settings: in vivo
Rattus norvegicus [4] = test: Therapeutic index, ratio of plasma concentration causing effect on spatial learning performance in po dosed Wistar rat by Morris water maze test to plasma concentration causing anxiolytic activity in Wistar rat by Vogel punished drinking conflict test
Outline: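 Index is the plasma level in rats at 30 mg/kg p.o. in the Morris water maze (sampled after the last trial on Day 4) divided by the plasma level at the Vogel minimum effective dose. Vogel plasma was sampled right after the test.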

MDR1 [5] = test: Apparent inward permeability in MDCK2-MDR1 cells; type: ADME, cell-based, Canis lupus familiaris; settings: dog, MDCK-MDR1
MDR1 [6] = test: Ratio of apparent outward permeability to apparent inward permeability in MDCK2-MDR1 cells; type: ADME, cell-based, Canis lupus familiaris; settings: dog, MDCK-MDR1
Outline: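 MDCKII-MDR1 cell monolayers used as an in vitro surrogate of brain penetration. Transport was measured in both the inward and outward directions, and an apparent permeability (Papp) was calculated for each. The directional ratio (PDR) is Papp outward divided by Papp inward.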

Liver [7] = test: Intrinsic clearance in dog liver microsomes at 2.5 uM assessed per gram of liver; type: ADME, Canis lupus familiaris, microsome
[8] = Plasma protein binding in rat; type: ADME, cell-free; settings: read-out: PPB (converted)
Cytochrome P450 3A4 = Cytochrome P450 3A4 (Homo sapiens, UniProt P08684); test: Inhibition of CYP3A4 in human liver microsomes; type: ADME
[9] = Plasma concentration in Wistar rat at 1 mg/kg, po after 75 mins; type: ADME, organism-based
Outline: (§1)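 Plasma levels taken right after the Vogel test (~75 min after oral dose) following single oral doses in lipid-based formulations; data pooled from four experiments; mean±SD.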

Rattus norvegicus [10] = test: Anxiolytic activity in Wistar rat assessed as increase in water drinking time during punished period at 10 mg/kg, po qd measured after first dosing by Vogel punished drinking conflict test; type: functional, organism-based
Outline: (§2)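 Vogel punished-drinking test in rats after 24 h water deprivation, with 60 s unpunished drinking; oral 10 mg/kg given once daily for 19 days, vehicle group dosed only on Day 19 as first-dose control; plasma sampled right after test; n=10 per group; ANOVA with Duncan post-hoc.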

Rattus norvegicus [11] = test: Anxiolytic activity in po dosed Wistar rat assessed as reduction in ultrasonic vocalization; type: functional
Rattus norvegicus [12] = test: Anxiolytic activity in po dosed Wistar rat assessed as reduction in freezing behavior by contextual fearing test; type: functional
Rattus norvegicus [13] = test: Effect on spatial learning performance in po dosed Wistar rat measured as escape latency dosed 1 hr prior to first daily trial by Morris water maze test; type: ADME, organism-based; settings: in vivo
Outline: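 Morris water maze with male Harlan-Wistar rats (190–220 g): three trials a day for 4 days, hidden 10 cm platform, video tracking; 30 mg/kg p.o. in Type IV lipid formulation 1 h before first daily trial; plasma taken after last Day 4 trial; 7–17 rats/group.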

[14] = (§3) Toxicity in po dosed Harlan-Wistar rat assessed as decrease in spontaneous locomotor activity photocell-based activity monitor test; type: organism-based; settings: Harlan-Wistar, in vivo
Outline: (§4)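 Male Wistar rats were given 0, 10, 30 or 50 mg/kg p.o. Spontaneous locomotor activity (ambulatory movement) was recorded in a photocell-based activity monitor.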

Rattus norvegicus [15] = test: as §3; type: organism-based; settings: in vivo; outline: as §4
[16] = Clearance in male Crl:CD(SD) rat at 0.5 mg/kg, iv; type: ADME, organism-based; settings: in vivo
[17] = Clearance in female Crl:CD(SD) rat at 0.5 mg/kg, iv; type: ADME, organism-based; settings: in vivo
[18] = Volume of distribution in male Crl:CD(SD) rat at 0.5 mg/kg, iv; type: ADME, organism-based; settings: in vivo
Outline: (§5)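 Single-dose PK: i.v. and oral dosing in Crl:CD(SD) rats and beagle dogs, plus a pilot oral nasogastric study in Cynomolgus monkeys using a Type IV lipid formulation. Rat i.v. vehicle was 80% cosolvent. Monkeys were fasted from 2 h before until 2 h after dosing, n=3 per sex. Rats also received [14C]-labelled compound orally at 50 mg/kg, with total radioactivity followed. Parameters are means; monkey values are medians.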

[19] = Volume of distribution in female Crl:CD(SD) rat at 0.5 mg/kg, iv; type: ADME, organism-based; settings: in vivo; outline: as §5
[20] = Terminal elimination half life in male Crl:CD(SD) rat at 4.5 mg/kg, po; type: ADME, organism-based; settings: in vivo, read-out: beta t1/2 (converted); outline: as §5
[21] = Terminal elimination half life in female beagle dog at 0.5 mg/kg, iv administered as infusion; type: ADME, organism-based, Canis lupus familiaris; settings: in vivo, read-out: beta t1/2 (converted); outline: as §5
[22] = Terminal elimination half life in fasted male beagle dog at 1 mg/kg, po; type: ADME, organism-based, Canis lupus familiaris; settings: in vivo, read-out: beta t1/2 (converted); outline: as §5
[23] = Terminal elimination half life in fasted female beagle dog at 1 mg/kg, po; type: ADME, organism-based, Canis lupus familiaris; settings: in vivo, read-out: beta t1/2 (converted); outline: as §5
[24] = Terminal elimination half life in fasted male cynomolgus monkey at 9 mg/kg, po administered as single dose; type: ADME, organism-based, Macaca fascicularis; settings: in vivo, read-out: beta t1/2 (converted); outline: as §5
[25] = Tmax in female Crl:CD(SD) rat at 4.5 mg/kg, po; type: ADME, organism-based; settings: in vivo; outline: as §5
[26] = Tmax in female beagle dog at 0.5 mg/kg, iv administered as infusion; type: ADME, organism-based, Canis lupus familiaris; settings: in vivo; outline: as §5
[27] = Cmax in female Crl:CD(SD) rat at 4.5 mg/kg, po; type: ADME, organism-based; set-up: dose 4.5 mg/kg, route oral; settings: in vivo
[28] = AUC in male Crl:CD(SD) rat at 0.5 mg/kg, iv; type: ADME, organism-based; settings: in vivo
[29] = AUC in female Crl:CD(SD) rat at 4.5 mg/kg, po; type: ADME, organism-based; settings: in vivo
[30] = AUC in fasted male beagle dog at 1 mg/kg, po; type: ADME, organism-based, Canis lupus familiaris; settings: in vivo
[31] = AUC in fasted female beagle dog at 1 mg/kg, po; type: ADME, organism-based, Canis lupus familiaris; settings: in vivo
[32] = target: Metabotropic glutamate receptor 1 (Rattus norvegicus) (UniProt P23385); test: Negative allosteric modulation of mGluR1 in newborn Sprague-Dawley rat cerebelli assessed as reduction of DHPG-induced cytosolic Ca2+ influx after 10 to 20 mins by fluo-4/AM-dye based fluorometric analysis; type: functional
[33] = Plasma concentration in Wistar rat at 0.5 mg/kg, po after 75 mins; type: ADME, organism-based; outline: as §1
[34] = Plasma concentration in Wistar rat at 10 mg/kg, po qd measured after first dosing during Vogel punished drinking conflict test; type: ADME, organism-based; outline: as §2
[35] = target: Metabotropic glutamate receptor 5 (Homo sapiens, UniProt P41594); test: Displacement of [3H]M-MPEP from mGluR5 in male human post mortem parietal cortical tissue after 30 mins by scintillation counting method
Sequence of Metabotropic glutamate receptor 5 (P41594 whole entry): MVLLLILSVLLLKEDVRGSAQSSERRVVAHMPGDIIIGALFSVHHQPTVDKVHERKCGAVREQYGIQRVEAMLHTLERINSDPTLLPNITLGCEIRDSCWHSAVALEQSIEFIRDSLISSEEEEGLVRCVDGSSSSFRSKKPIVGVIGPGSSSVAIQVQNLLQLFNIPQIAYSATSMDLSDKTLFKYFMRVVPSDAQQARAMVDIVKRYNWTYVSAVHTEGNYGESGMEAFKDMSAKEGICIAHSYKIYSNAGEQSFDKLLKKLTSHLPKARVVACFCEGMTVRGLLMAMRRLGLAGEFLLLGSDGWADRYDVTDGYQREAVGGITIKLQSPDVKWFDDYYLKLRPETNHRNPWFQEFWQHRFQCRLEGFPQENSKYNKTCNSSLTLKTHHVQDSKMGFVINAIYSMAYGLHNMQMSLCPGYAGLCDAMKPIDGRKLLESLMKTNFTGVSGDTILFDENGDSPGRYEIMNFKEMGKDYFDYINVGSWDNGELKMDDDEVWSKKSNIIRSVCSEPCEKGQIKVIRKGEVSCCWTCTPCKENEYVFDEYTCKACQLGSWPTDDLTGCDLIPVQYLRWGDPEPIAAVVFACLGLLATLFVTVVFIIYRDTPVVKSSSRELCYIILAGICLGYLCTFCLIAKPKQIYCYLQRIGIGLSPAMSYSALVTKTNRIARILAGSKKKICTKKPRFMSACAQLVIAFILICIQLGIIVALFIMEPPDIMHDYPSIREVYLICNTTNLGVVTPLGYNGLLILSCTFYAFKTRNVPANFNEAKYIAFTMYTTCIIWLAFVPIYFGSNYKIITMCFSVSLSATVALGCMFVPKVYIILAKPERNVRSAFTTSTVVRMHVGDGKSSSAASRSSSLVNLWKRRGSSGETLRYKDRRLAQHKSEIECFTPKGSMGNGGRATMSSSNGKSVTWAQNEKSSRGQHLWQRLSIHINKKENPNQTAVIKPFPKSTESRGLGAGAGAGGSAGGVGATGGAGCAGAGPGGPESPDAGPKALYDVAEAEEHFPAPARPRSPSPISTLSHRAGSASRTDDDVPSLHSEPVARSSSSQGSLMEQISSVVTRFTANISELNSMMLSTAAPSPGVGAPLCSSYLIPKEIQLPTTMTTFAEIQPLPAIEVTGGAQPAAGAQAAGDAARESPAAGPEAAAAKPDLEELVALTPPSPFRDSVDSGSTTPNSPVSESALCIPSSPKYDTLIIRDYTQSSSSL

Sequence of Metabotropic glutamate receptor 1 (Rattus norvegicus) (P23385 19-1199 limits assumed): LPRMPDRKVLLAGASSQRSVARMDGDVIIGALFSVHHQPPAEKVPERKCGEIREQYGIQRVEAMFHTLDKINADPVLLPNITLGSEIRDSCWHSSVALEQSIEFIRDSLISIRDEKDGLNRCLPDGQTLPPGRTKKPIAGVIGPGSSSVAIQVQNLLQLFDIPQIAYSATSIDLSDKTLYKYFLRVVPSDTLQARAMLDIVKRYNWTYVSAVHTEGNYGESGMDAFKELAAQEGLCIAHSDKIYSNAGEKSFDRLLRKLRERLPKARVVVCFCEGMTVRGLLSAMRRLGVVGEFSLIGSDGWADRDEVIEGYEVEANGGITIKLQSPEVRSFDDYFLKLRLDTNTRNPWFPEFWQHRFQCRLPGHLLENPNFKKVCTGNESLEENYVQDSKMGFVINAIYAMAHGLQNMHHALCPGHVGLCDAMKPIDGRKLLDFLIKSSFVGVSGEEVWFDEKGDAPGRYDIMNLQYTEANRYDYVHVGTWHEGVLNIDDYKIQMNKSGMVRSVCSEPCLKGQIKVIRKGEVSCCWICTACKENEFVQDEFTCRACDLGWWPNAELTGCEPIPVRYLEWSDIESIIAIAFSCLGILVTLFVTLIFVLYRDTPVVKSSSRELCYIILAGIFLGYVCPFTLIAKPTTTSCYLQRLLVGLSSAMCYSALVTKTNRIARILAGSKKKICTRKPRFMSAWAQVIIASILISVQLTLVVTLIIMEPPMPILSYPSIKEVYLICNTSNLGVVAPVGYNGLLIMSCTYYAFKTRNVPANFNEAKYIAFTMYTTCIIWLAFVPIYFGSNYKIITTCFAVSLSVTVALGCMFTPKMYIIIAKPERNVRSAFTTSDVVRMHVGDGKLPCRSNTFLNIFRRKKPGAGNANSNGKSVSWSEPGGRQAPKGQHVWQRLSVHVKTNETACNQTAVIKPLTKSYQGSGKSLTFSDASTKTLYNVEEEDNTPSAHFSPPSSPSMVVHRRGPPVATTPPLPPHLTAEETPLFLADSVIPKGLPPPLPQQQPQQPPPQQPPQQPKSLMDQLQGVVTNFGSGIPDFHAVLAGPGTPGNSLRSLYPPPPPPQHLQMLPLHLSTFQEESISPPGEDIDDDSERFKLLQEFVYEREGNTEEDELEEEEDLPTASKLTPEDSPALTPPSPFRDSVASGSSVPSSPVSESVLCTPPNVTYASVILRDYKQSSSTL
Sequence of Cytochrome P450 3A4 (P08684 whole entry): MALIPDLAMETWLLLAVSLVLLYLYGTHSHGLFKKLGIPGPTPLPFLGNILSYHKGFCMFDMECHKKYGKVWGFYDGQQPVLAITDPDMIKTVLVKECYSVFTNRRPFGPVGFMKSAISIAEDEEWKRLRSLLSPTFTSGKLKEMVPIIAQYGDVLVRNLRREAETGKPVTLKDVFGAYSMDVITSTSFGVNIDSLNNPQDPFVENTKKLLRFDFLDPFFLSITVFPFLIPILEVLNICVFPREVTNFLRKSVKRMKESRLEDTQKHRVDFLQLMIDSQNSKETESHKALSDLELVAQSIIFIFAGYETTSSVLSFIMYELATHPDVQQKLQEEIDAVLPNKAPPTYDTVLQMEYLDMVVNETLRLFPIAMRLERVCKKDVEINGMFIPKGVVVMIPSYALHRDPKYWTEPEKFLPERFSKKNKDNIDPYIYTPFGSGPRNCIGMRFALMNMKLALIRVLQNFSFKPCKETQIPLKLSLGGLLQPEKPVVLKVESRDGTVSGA

**Q.** What does the source list for `N#Cc1cccc(S(=O)(=O)c2cnc3cc(F)ccc3c2-c2ccc(Cl)cc2)c1`?
**A.** CLint (Liver [1]): 0.25 mL/min/g; minimal effective dose (Rattus norvegicus [2]): 3 mg/kg; concentration at 0.75 h [3]: 51.1 nM; concentration (Plasma): 986 nM; TI (Rattus norvegicus [4]): 28.3; Papp (MDR1 [5]): 11.5 ×10⁻⁶ cm/s; efflux ratio (MDR1 [6]): 0.74; CLint (Liver [7]): 0.27 mL/min/g; fraction unbound [8]: 0.0027; IC50 (Cytochrome P450 3A4): > 10 µM; concentration at 1.25 h [9]: 99 nM; Activity (Rattus norvegicus [10]): Active; Activity (Rattus norvegicus [11]): Dose-dependent effect; ED50 (Rattus norvegicus [11]): 1.5 mg/kg; Activity (Rattus norvegicus [12]): Dose-dependent effect; ED50 (Rattus norvegicus [12]): 0.95 mg/kg; Activity (Rattus norvegicus [13]): Non-Toxic; MED (Rattus norvegicus [13]): > 30 mg/kg; NOAEL [14]: 30 mg/kg; Activity (Rattus norvegicus [15]): Dose-dependent effect; ED50 (Rattus norvegicus [15]): 50 mg/kg; clearance [16]: 27.9 mL/min/kg; clearance [17]: 14.3 mL/min/kg; Vd [18]: 12.4 L/kg; Vd [19]: 9.6 L/kg; half-life [20]: 7.06 h; half-life [21]: 11.8 h; half-life [22]: 12.8 h; half-life [23]: 10.7 h; half-life [24]: 1.4 h; Tmax [25]: 0.75 h; Tmax [26]: 0.5 h; Cmax [27]: 650 nM; AUC [28]: 0.707 µM·h; AUC [29]: 7.3 µM·h; AUC [30]: 1.86 µM·h; AUC [31]: 1.68 µM·h; Activity [32]: Active; concentration at 1.25 h [33]: 34.8 nM; concentration at 1 day [34]: 787 nM; Ki [35]: 0.0108 µM
